{
  "source": "paper PMC9236207",
  "about": "(ACS Pharmacology & Translational Science, 2022)",
  "key": {"ACE2 [1]": {"target": "T1, ACE2 (Homo sapiens, UniProt Q9BYF1)", "T1 sequence (Q9BYF1 18-740)": "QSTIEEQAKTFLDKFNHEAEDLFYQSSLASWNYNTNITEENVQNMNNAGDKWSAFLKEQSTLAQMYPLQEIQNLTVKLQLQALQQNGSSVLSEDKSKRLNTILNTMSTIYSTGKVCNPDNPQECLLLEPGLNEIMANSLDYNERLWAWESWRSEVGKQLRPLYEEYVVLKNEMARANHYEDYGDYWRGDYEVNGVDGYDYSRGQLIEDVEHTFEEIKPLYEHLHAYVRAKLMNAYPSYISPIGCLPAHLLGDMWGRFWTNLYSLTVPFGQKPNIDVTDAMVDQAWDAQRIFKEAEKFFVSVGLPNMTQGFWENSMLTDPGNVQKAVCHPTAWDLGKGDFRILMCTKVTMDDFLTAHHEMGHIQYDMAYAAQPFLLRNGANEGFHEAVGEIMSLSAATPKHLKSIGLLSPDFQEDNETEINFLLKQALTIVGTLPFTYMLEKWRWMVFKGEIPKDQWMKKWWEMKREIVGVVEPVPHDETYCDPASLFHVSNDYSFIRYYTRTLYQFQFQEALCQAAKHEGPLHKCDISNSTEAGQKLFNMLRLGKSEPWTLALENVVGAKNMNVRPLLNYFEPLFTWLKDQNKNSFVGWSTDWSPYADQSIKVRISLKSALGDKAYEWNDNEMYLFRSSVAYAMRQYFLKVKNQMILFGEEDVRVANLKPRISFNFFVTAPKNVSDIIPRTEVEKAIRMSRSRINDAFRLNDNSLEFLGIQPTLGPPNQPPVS", "experiment": "ACE2 binding by microscale thermophoresis", "summary_of_the_method": "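Seven-point twofold compound dilution series. MST at 45% excitation and medium MST power. Kd (± standard error) fitted from the change in normalized fluorescence. A poly-His peptide counterscreen was run under identical conditions.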"}, "ACE2 [2]": {"target": "T1, ACE2", "experiment": "ACE2 enzymatic assay", "format": "biochemical", "summary_of_the_method": "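Fluorometric assay with His-tagged ACE2 extracellular domain at 0.2 nM final in PBS pH 7.4, 0.01% Tween-20, preincubated with compound for 15 min at RT. Then MCA-Ala-Pro-Lys(Dnp)-OH substrate was added (60 μM stock). Fluorescence read at 340/440 nm at 0 and 15 min, RT.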"}},
  "data": [
    {"smiles": "CC(C)C[C@H](N[C@@H](Cc1cncn1Cc1cc(Cl)cc(Cl)c1)C(=O)O)C(=O)O", "note": "[MLN-4760]", "values": [
      {"measurement": "Kd", "setting": "ACE2 [1]", "value": 702, "unit": "nM"},
      {"measurement": "IC50", "setting": "ACE2 [2]", "value": 1.5, "unit": "nM"}
    ]}
  ]
}
